Assay [1] has as its system Vero. The assay is described as follows: Concentration of compound required to reduce by 50% the number of african swine fever virus (ASFV) plaques in vero cells. Type of assay: functional. The note with it: Chlorocebus sabaeus, read-out: ED50 (the source's name).
Assay [2] can be described thus: Compound concentration required to reduce by 50% the number of T-C8166 lymphoblastoid cells after three cell cycles. The following applies: Homo sapiens; read-out: ID50 (the source's name). Type of assay: functional. Summed up:
(§1)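 Suspension cultures seeded at 1×10^5 cells/mL in RPMI-1640 with 10% FCS. Grown with a range of compound concentrations at 37 °C for 72 h, then counted on a Coulter counter. Growth is expressed as a percentage of untreated controls, and the 50% inhibitory dose is taken by linear regression. Mean of three separate experiments.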

The test system of a further assay is L1210. Nature of the assay: Compound concentration required to reduce by 50% the number of murine lymphocytic leukemia (L1210) cells after three cell cycles. Type of assay: functional. The note with it: Mus musculus, read-out: ID50 (the source's name). Summed up: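 Mouse L1210 leukemia cells seeded at 1×10^5 cells/mL in RPMI-1640 with 10% FCS. Exposed to graded compound concentrations at 37 °C for 36 h, then counted on a Coulter counter. Growth is taken as a percentage of untreated controls, and the 50% dose is found by linear regression. Mean of three experiments.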

In the next assay the test system is Raji. Nature of the assay: Compound concentration required to reduce by 50% the number of human B (Raji)cells after three cell cycles. Type of assay: functional. The following applies: read-out: ID50 (the source's name). In outline:
as §1

The subject of assay [3] is Vero. Nature of the assay: Compound concentration required to reduce by 50% the number of fibroblast-like cells (Vero) after three cell cycles. The format is functional. The following applies: Chlorocebus sabaeus, read-out: ID50 (the source's name). Summed up: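 Vero monolayers seeded at 1×10^5 cells/mL in DMEM with 10% newborn calf serum and left to adhere overnight. Medium with various compound concentrations was then added for 3 days at 37 °C. Cells were trypsinized and counted on a Coulter counter. The 50% dose comes from linear regression of percent growth against untreated controls. Mean of three experiments.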

Assay [4] relates to Vero. The assay is described as follows: Concentration of compound required to reduce by 50% the number of herpes simplex virus (HSV-1) plaques in vero cells. The note with it: Chlorocebus sabaeus, read-out: ED50 (the source's name). The format is functional.
A further assay has as its system H9. The assay is described as follows: Compound concentration required to reduce by 50% the number of H9 cells chronically infected with the HIV-1 (H9/IIIB) after three cell cycles. Type of assay: functional. The note with it: Homo sapiens, read-out: ID50 (the source's name). Summed up: as §1
The subject of a further assay is C8166. The assay is described as follows: Effective dose which reduces the HIV-1 yield in C8166 cells by 90%. Type of assay: functional, Homo sapiens. In outline: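 C8166 cells at 1×10^8/mL infected with 1×10^5 CCID50 HIV-1 (from H9/IIIB supernatants) for 2 h at 37 °C, washed three times, then resuspended at 1×10^5/mL with compound for 3 days. Virus yield was measured by limiting-dilution end-point titration on C8166 (1:2 dilutions, four wells each, syncytia scored after 4 days, Reed–Muench CCID50/mL).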

Assay [5] has as its system Vero. The assay is described as follows: Concentration of compound required to reduce by 50% the number of coxsackie virus plaques in vero cells. Type of assay: functional. The note with it: Chlorocebus sabaeus, read-out: ED50 (the source's name).
Assay [6] can be described thus: Compound concentration required to reduce by 50% the number of T-MT4 lymphoblastoid cells after three cell cycles. Type of assay: functional. The note with it: Homo sapiens; read-out: ID50 (the source's name). Summed up: as §1
Assay [7] concerns Vero. Nature of the assay: Concentration of compound required to reduce by 50% the number of vesicular stomatitis virus (VSV) plaques in vero cells. The following applies: Chlorocebus sabaeus, read-out: ED50 (the source's name). Type of assay: functional.
Assay [8] can be described thus: Compound concentration required to reduce by 50% the number of T-H9 lymphoblastoid cells after three cell cycles. Type of assay: functional. The following applies: Homo sapiens; read-out: ID50 (the source's name). Summed up: as §1
Assay [9] relates to Vero. The assay is described as follows: Concentration of compound required to reduce by 50% the number of polio virus plaques in vero cells. The format is functional. The note with it: Chlorocebus sabaeus, read-out: ED50 (the source's name).

With `NC(=O)c1nn([C@@H]2O[C@H](CO)[C@@H](O)[C@H]2O)cc1I`, the EC50 with Vero [1] is over 1.35 mM; in the assay on Vero [4], over 1.35 mM; in the assay with Vero [5], 0.12 mM; with Vero [7] it was over 1.35 mM; in the assay on Vero [9], over 1.35 mM. Also, the IC50 in assay [2] was 8 µM; in the assay on L1210, over 1.35 mM; with Raji, over 1.35 mM; in the assay with Vero [3], over 1.35 mM; with H9 it was 20 µM; in assay [6], 27 µM. Moreover, in assay [8], the IC50 was 40 µM. In the assay with C8166, the ED90 is 20 µM.

As to `NC(=O)c1nn(C2O[C@H](CO)[C@@H](O)[C@H]2O)cc1N` (stereo partly specified), the EC50 in the assay with Vero [1], in the assay with Vero [4], in the assay on Vero [5], in the assay with Vero [7] and in the assay with Vero [9] was over 1.83 mM each time. The IC50 is 320 µM in assay [2]; over 1.83 mM in the assay with L1210; 1.28 mM in the assay on Raji; over 1.83 mM in the assay on Vero [3]; 550 µM in the assay with H9; 470 µM in assay [6]. In addition, in [8], the IC50 came to 580 µM. This compound also returned an ED90 in the assay with C8166 of over 320 µM.

`CCCCCn1nnc2c(C)nn(C3O[C@H](CO)[C@@H](O)[C@H]3O)c2c1=O` (stereo partly specified): the EC50 with Vero [1], with Vero [4], in the assay with Vero [5], in the assay on Vero [7] and in the assay with Vero [9] was over 1.4 mM in each case. In addition, the IC50 in assay [2] was 280 µM; in the assay with L1210, over 1.4 mM; in the assay with Raji it was 1.4 mM; in the assay with Vero [3], over 1.4 mM; in assay [6], 540 µM; in [8], 710 µM. Also, the ED90 in the assay on C8166 is over 200 µM.

Take `NC(=O)c1nn(C2O[C@H](CO)[C@@H](O)[C@H]2O)cc1[N+](=O)[O-]` (stereo partly specified): the EC50 with Vero [1], in the assay with Vero [4], in the assay with Vero [5], with Vero [7] and with Vero [9] was over 1.73 mM throughout. In addition, the IC50 was 12 µM in [2]; over 1.73 mM in the assay on L1210; over 1.73 mM with Raji; over 1.73 mM with Vero [3]; over 1730 µM in the assay on H9; 80 µM in assay [6]. In addition, the IC50 in assay [8] was over 1730 µM. Moreover, in the assay on C8166, the ED90 stood at 25.4 µM.

Turning to `NC(=O)c1ccn(C2O[C@H](CO)[C@@H](O)[C@H]2O)n1` (stereo partly specified), the EC50 in the assay with Vero [1], with Vero [4], in the assay on Vero [5], in the assay on Vero [7] and in the assay on Vero [9] was over 2.05 mM throughout. For the same compound, the IC50 was 900 µM in assay [2]; over 1.03 mM in the assay with L1210; 1.03 mM with Raji; over 1.03 mM with Vero [3]; over 1030 µM in the assay on H9; over 1030 µM in assay [6]. Moreover, the IC50 in assay [8] worked out at 1030 µM. The same compound had an ED90 with C8166 of over 900 µM.

Take `Cc1c(N)c(C(N)=O)nn1C1O[C@H](CO)[C@@H](O)[C@H]1O` (stereo partly specified): the EC50 with Vero [1], with Vero [4], with Vero [5], in the assay on Vero [7] and in the assay on Vero [9] was over 1.84 mM in each case. Moreover, the IC50 in assay [2] was over 1840 µM; in the assay with L1210, over 1.84 mM; with Raji it was over 1.84 mM; in the assay with Vero [3], over 1.84 mM; in the assay on H9, over 1840 µM; in assay [6], over 1840 µM. The IC50 in [8] is over 1840 µM. Besides, in the assay on C8166, the ED90 was over 1840 µM.

As for `NC(=O)c1nn(C2O[C@H](CO)[C@@H](O)[C@H]2O)cc1Br` (stereo partly specified), the EC50 with Vero [1], with Vero [4], with Vero [5], in the assay on Vero [7] and with Vero [9] was over 1.55 mM each time. Besides, the IC50 was 4 µM in assay [2]; over 1.55 mM with L1210; over 1.55 mM in the assay on Raji; over 1.55 mM in the assay with Vero [3]; 50 µM in the assay with H9; 20 µM in [6]. Moreover, the IC50 in assay [8] stood at 50 µM. The ED90 in the assay with C8166 was 12.2 µM.

Turning to `Cc1c([N+](=O)[O-])c(C(N)=O)nn1C1O[C@H](CO)[C@@H](O)[C@H]1O` (stereo partly specified), the EC50 in the assay on Vero [1], in the assay with Vero [4], in the assay on Vero [5], with Vero [7] and with Vero [9] was over 1.65 mM in each case. The IC50 in assay [2] is over 1650 µM; with L1210 it was over 1.65 mM; with Raji, over 1.65 mM; in the assay with Vero [3], over 1.65 mM; in the assay with H9, over 1650 µM; in assay [6], 1490 µM. Moreover, in assay [8], the IC50 was over 1650 µM. Besides, the ED90 with C8166 was over 1650 µM.

As to `Nc1nc2c(ncn2COCCO)c(=O)[nH]1` [ACYCLOVIR], the EC50 was over 1.3 mM in the assay on Vero [1] and 4e-05 mM in the assay with Vero [4].

Regarding `COc1cccc2c1C(=O)c1c(O)c3c(c(O)c1C2=O)C[C@@](O)(C(=O)CO)C[C@@H]3O[C@H]1C[C@H](N)[C@H](O)[C@H](C)O1` [DOXORUBICIN], the IC50 in assay [2] was determined as 0.01 µM; in the assay with L1210 it was 2e-05 mM; in the assay on Raji, 1e-05 mM; in the assay with Vero [3], 0.0001 mM; with H9, 0.01 µM; in assay [6], 0.01 µM. Further, the IC50 in assay [8] amounted to 0.01 µM.

As for `N=C(N)N` [GUANIDINE], in the assay with Vero [9], the EC50 is 0.125 mM.

For the compound `CN(Cc1cnc2nc(N)nc(N)c2n1)c1ccc(C(=O)N[C@@H](CCC(=O)O)C(=O)O)cc1` [METHOTREXATE], the IC50 in [2] amounted to 0.03 µM; in the assay with L1210, 4e-05 mM; with Raji it was 2e-05 mM; with Vero [3] it was 2e-05 mM; with H9 it was 0.03 µM; in assay [6] it was 0.03 µM. In addition, the IC50 in [8] turned out to be 0.03 µM.

`Cc1cn([C@H]2C[C@H](N=[N+]=[N-])[C@@H](CO)O2)c(=O)[nH]c1=O` [ZIDOVUDINE]: the ED90 in the assay with C8166 came out at 0.003 µM.

The values above are taken from ChEMBL document CHEMBL1125397, “Pyrazole-related nucleosides. Synthesis and antiviral/antitumor activity of some substituted pyrazole and pyrazolo[4,3-d]-1,2,3-triazin-4-one nucleosides” (1992).
